For 18 molecules, IC50 results are on record in ChEMBL document CHEMBL1138142, “Novel endoperoxides: synthesis and activity against Candida species” (Bioorg Med Chem Lett, 2006).

A value given as a limit tells only on which side of the number the result lay.

Common to all, as to format: functional, organism-based
The test system of experiment [1] is Candida albicans. The experiment can be described thus: Inhibitory activity against Candida albicans. The gist of the method: (§1)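 Microbroth dilution in YEPD (1% yeast extract, 2% peptone, 2% glucose, […]), starting inoculum A595 0.2–0.3; compounds as twofold serial dilutions down from 1 mM, growth control on same plate. Shaken at 35 °C; A595 read at addition and 2 h later. Triplicates averaged, IC50 (50% growth inhibition) calculated. Strains: C. albicans JRW #5, C. krusei WM 03,204 (clinical isolates), C. tropicalis ATCC 750.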

For experiment [2], the system named is Candida tropicalis. The experiment can be described thus: Inhibitory activity against Candida tropicalis. Summed up: as §1
The subject of experiment [3] is Pichia kudriavzevii. The experiment can be described thus: Inhibitory activity against Candida krusei. The gist of the method: as §1

As for `C1=C[C@@H](C2CCCCC2)OOC1`, the IC50 (commonly the concentration that inhibits the measured activity by half) in experiment [1] (Candida albicans) came to 9.5 µM; in experiment [2] (Candida tropicalis), 40 µM; in experiment [3] (Pichia kudriavzevii), 75 µM.

Consider `O=C(C1CCCCC1)[C@H]1O[C@H]1[C@@H](O)C1CCCCC1`, for which the IC50 is 250 µM in experiment [1] (Candida albicans), 63 µM in experiment [2] (Candida tropicalis) and 500 µM in experiment [3] (Pichia kudriavzevii).

On to NYSTATIN, for which the IC50 in experiment [1] came to 250 µM; in experiment [2], 100 µM; in experiment [3] it was 100 µM.

As to `C1CCC([C@H]2OOC[C@H]3O[C@@H]23)C1`, the IC50 in experiment [1] (Candida albicans) came out at 250 µM; in experiment [2] (Candida tropicalis), 75 µM; in experiment [3] (Pichia kudriavzevii), 300 µM.

With `C1=C[C@H](C2CCCCC2)OO[C@@H]1C1CCCCC1`, the IC50 in experiment [1] (Candida albicans) is more than 1000 µM; in experiment [2] (Candida tropicalis), 200 µM; in experiment [3] (Pichia kudriavzevii), 400 µM.

For `C1CCC([C@H]2OO[C@@H](C3CCCC3)[C@@H]3O[C@@H]32)C1`, the IC50 in experiment [1] (Candida albicans) was 125 µM; in experiment [2] (Candida tropicalis), 125 µM; in experiment [3] (Pichia kudriavzevii), 63 µM.

Turning to `C1CC([C@H]2OO[C@@H](C3CCC3)[C@H]3O[C@H]32)C1`, the half-maximal inhibitory concentration (IC50) stood at 250 µM in experiment [1] (Candida albicans), 250 µM in experiment [2] (Candida tropicalis) and 500 µM in experiment [3] (Pichia kudriavzevii).

Take `C1CC([C@H]2OO[C@@H](C3CCC3)[C@@H]3O[C@@H]32)C1`: the values for the IC50 in experiment [1] (Candida albicans), in experiment [2] (Candida tropicalis) and in experiment [3] (Pichia kudriavzevii) were 250 µM, 500 µM and 500 µM, respectively.

Take `C1CCC([C@H]2OOC[C@@H]3O[C@@H]32)CC1`: the results for the IC50 in experiment [1] (Candida albicans), in experiment [2] (Candida tropicalis) and in experiment [3] (Pichia kudriavzevii) were 250 µM, 125 µM and 500 µM, respectively.

As for `C1CCC([C@H]2OO[C@@H](C3CCCCC3)[C@H]3O[C@H]32)CC1`, the figures for the IC50 in experiment [1] (Candida albicans), in experiment [2] (Candida tropicalis) and in experiment [3] (Pichia kudriavzevii) were 100 µM, 25 µM and 400 µM, respectively.

As to `C1=C[C@H](C2CCC2)OO[C@@H]1C1CCC1`, the results for the 50% inhibitory concentration (IC50) in experiment [1] (Candida albicans), in experiment [2] (Candida tropicalis) and in experiment [3] (Pichia kudriavzevii) were 125 µM, 125 µM and 250 µM, respectively.

As for `C[C@@H]1[C@H](O)[C@@H](C)/C=C/C=C/C=C/C=C/C=C/C=C/C=C/[C@H](O[C@@H]2O[C@H](C)[C@@H](O)[C@H](N)[C@@H]2O)C[C@@H]2O[C@](O)(C[C@@H](O)C[C@@H](O)[C@H](O)CC[C@@H](O)C[C@@H](O)CC(=O)O[C@H]1C)C[C@H](O)[C@H]2C(=O)O` [AMPHOTERICIN B], the IC50 is less than 0.5 µM in experiment [1] (Candida albicans), 0.1 µM in experiment [2] (Candida tropicalis) and 0.2 µM in experiment [3] (Pichia kudriavzevii).

`C1=C[C@@H](C2CCCC2)OOC1`: the IC50 in experiment [1] (Candida albicans) was 500 µM; in experiment [2] (Candida tropicalis) it was 250 µM; in experiment [3] (Pichia kudriavzevii) it was more than 1000 µM.

Take `C1CCC([C@H]2OO[C@@H](C3CCCCC3)[C@@H]3O[C@@H]32)CC1`: the IC50 was 100 µM in experiment [1] (Candida albicans), 200 µM in experiment [2] (Candida tropicalis) and more than 1000 µM in experiment [3] (Pichia kudriavzevii).

As to `C1=C[C@H](C2CCCC2)OO[C@@H]1C1CCCC1`, the IC50 in experiment [1] (Candida albicans) is 250 µM; in experiment [2] (Candida tropicalis) it was 125 µM; in experiment [3] (Pichia kudriavzevii), more than 1000 µM.

For `C1CCC([C@H]2OOC[C@@H]3O[C@@H]32)C1`, the concentration for half-maximal inhibition (IC50) in experiment [1] (Candida albicans) stood at 500 µM; in experiment [2] (Candida tropicalis), 250 µM; in experiment [3] (Pichia kudriavzevii), 500 µM.

As to `CC(=O)N1CCN(c2ccc(OCC3COC(Cn4ccnc4)(c4ccc(Cl)cc4Cl)O3)cc2)CC1` (centres undefined) [KETOCONAZOLE], the IC50 in experiment [1] (Candida albicans) amounted to 250 µM; in experiment [2] (Candida tropicalis), 12 µM; in experiment [3] (Pichia kudriavzevii), 100 µM.

Turning to `C1CCC([C@H]2OO[C@@H](C3CCCC3)[C@H]3O[C@H]32)C1`, the IC50 was found to be 250 µM in experiment [1] (Candida albicans), 125 µM in experiment [2] (Candida tropicalis) and 125 µM in experiment [3] (Pichia kudriavzevii).
